Assay results from PubChem BioAssay.
Active and inactive are the calls of the source. Unless noted, no stated cut-off is given here; in the data, active means inhibition above about 30%; inactive means the rest.

Columns and labels:
[1] = Her2 expression decrease, cell viability multiplex – SKBR3 breast tumor cells, AlphaScreen, ATP viability, primary screen (AID 461;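 active means Her2 level under about 52% in both replicate screens, with viability over 70% of control, limit read from the data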;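 on Her2 level: lower value means less Her2 protein in the cells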;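 on viability: percent of carrier control wells set as 100% viability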); conditions: SKBR3 Her2 protein level, 18-24 h, measured here: SKBR3 viability, ATP luminescence, at 10 µM
[2] = molecular target: Receptor tyrosine-protein kinase erbB-2 (Homo sapiens) (UniProt P04626); test: as above; conditions: 18-24 h, at 10 µM, stronger effect = lower value
[3] = reduced viability of SK-BR-3 breast cancer cells – cell-based, 24 h, human, pilot screen (AID 572;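 active means viability at or below 10% of carrier control in both of two separate runs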;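 further: compound exposure lasted between 18 and 24 h rather than exactly 24 h; 100% = carrier-treated control wells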); conditions: SK-BR-3 viability, CellTiter-Glo luminescence, at 10 µM, stronger effect = lower value
[4] = HUVEC growth inhibition – cell-based, human, primary screen (AID 575;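 active means viability at or below 30% in both replicate assays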;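 further: 100% = median of untreated cell wells with 0.1% DMSO on each plate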); conditions: HUVEC proliferation, CellTiter-Glo luminescence, 72 h; at 10 µM; stronger effect = lower value
Method in brief: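 material = primary HUVEC, no more than 12 passages | input = 1250 cells per well | controls = vehicle and MePR control wells | measured by = CTG luminescence | times = 72 h compound incubation | format = collagen-coated 384-well format | read-out = % viability vs DMSO wells | doses = single 10 µM dose, 0.1% DMSO, from 5x medium stock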

[5] = H69AR cell proliferation blockers – human, duplicate replicates, primary screen (AID 580;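 active means viability at or under a set limit in both replicates, limit being median viability minus 3 SD, cut at about 48% in these data, passing the limit was not always enough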;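 further: 100% = mean luminescence of untreated wells and 0% = no signal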); conditions: H69AR lung tumor cells viability, ATP luminescence, 72 h; at 10 µM; stronger effect = lower value
[6] = MRP1 drug-resistance reversers in H69AR cells – cell-based, doxorubicin co-treatment, pilot screen (AID 601;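 active means viability loss from added drug above about 55%, and viability with drug at most 40%, in both replicates, limit read from the data, passing the limit was not always enough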); conditions: CellTiter-Glo, 72 h, at 10 µM; for differential viability (reversal): stronger effect = higher value
[7] = yeast transport mutant growth inhibition pilot in 384-well plates, post-Golgi transport modulator project (AID 636; in the data active means inhibition above about 31%); conditions: absorbance 615 nm, about 18 h, stronger effect = higher value
[8] = growth suppression of yeast trafficking mutant, preliminary HTS, modulators of trafficking downstream of Golgi apparatus project, 1536-format plate, OD 615 nm (AID 637); conditions: yeast transport mutant growth, absorbance 615 nm, 18 h; stronger effect = higher value
[9] = H69AR cells + 2 uM doxorubicin, measured here: viability with 2 uM doxorubicin, stronger effect = lower value
[10] = H69AR cells, compound alone cytotoxicity

Chain of Receptor tyrosine-protein kinase erbB-2 (Homo sapiens) (P04626 whole entry, looked up): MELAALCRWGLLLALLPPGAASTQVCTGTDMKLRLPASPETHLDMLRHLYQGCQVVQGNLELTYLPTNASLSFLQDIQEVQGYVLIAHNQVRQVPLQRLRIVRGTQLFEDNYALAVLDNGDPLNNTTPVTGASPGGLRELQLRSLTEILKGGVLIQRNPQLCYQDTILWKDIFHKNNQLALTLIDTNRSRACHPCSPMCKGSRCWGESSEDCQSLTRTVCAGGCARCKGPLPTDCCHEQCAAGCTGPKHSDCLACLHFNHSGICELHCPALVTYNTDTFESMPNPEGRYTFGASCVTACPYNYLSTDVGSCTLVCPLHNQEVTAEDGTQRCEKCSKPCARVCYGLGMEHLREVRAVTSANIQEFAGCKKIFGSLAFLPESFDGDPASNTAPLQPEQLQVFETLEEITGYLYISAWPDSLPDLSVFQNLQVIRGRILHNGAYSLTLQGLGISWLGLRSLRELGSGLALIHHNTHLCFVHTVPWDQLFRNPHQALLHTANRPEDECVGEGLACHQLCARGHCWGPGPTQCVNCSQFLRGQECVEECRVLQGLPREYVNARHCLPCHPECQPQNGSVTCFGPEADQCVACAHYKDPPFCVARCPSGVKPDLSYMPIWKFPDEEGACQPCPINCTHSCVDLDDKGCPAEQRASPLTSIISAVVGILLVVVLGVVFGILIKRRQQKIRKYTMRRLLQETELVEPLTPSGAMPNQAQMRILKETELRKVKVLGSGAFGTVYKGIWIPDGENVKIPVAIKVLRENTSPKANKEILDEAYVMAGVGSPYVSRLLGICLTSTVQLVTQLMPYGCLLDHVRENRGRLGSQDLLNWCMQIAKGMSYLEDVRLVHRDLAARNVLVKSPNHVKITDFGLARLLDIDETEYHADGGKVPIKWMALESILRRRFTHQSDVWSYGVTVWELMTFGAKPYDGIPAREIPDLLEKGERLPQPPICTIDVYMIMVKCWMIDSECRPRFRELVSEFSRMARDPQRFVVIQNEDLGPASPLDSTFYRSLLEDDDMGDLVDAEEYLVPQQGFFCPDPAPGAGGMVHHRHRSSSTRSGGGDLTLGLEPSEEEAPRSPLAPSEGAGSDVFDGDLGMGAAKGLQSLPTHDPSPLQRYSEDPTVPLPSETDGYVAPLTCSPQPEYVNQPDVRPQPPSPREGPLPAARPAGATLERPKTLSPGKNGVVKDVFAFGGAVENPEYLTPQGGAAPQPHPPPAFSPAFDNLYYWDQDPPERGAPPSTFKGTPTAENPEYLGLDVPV

| SMILES | viability [1] | Her2 level [2] | viability [3] | viability [4] | viability [5] | differential viability (reversal) ([6]; H69AR cells + 2 uM doxorubicin) | viability [6, 9] | viability [6, 10] | inhibition [7] | inhibition [8] |
| --- | --- | --- | --- | --- | --- | --- | --- | --- | --- | --- |
| COc1ccc(C)cc1S(=O)(=O)Nc1cccnc1 | 90.5% | 84.5% (inactive) | 90.5% (inactive) | 91.2% (inactive) | 88.4% (inactive) | 1.54% (inactive) | 86.9% | 88.4% | -4.19% (inactive) | 0.16% (inactive) |
| O=C(CCN1C(=O)COc2ccccc21)NCCCN1CCN(c2ccccc2F)CC1 | 105% | 118% (inactive) | 105% (inactive) | 90.6% (inactive) | 84.6% (inactive) | 5.56% (inactive) | 79% | 84.6% | -3.64% (inactive) | -2.5% (inactive) |
| Cc1ccc(S(=O)(=O)CCc2nnc(NC(=O)c3cnccn3)s2)cc1 | 97.5% | 87% (inactive) | 97.5% (inactive) | 116% (inactive) | 99.6% (inactive) | 1.94% (inactive) | 97.6% | 99.6% | -4.13% (inactive) | 3.93% (inactive) |
| CCOC(=O)c1c(C)[nH]c(C(=O)CSc2nc3ccccc3o2)c1C | 85.5% | 85% (inactive) | 85.5% (inactive) | 88.6% (inactive) | 73.3% (inactive) | -18.9% (inactive) | 92.2% | 73.3% | -1.15% (inactive) | -5.17% (inactive) |
| CC(C)Nc1ncnc2c1cnn2-c1ccccc1 | 95.5% | 104% (inactive) | 95.5% (inactive) | 88.3% (inactive) | 94.7% (inactive) | 4.19% (inactive) | 90.5% | 94.7% | 0% (inactive) | -8.33% (inactive) |
| COC(=O)COc1nc(C)c(Br)c(OC)n1 | 96.5% | 99% (inactive) | 96.5% (inactive) | 105% (inactive) | 116% (inactive) | 25.9% (inactive) | 90% | 116% | -3.95% (inactive) | 7.54% (inactive) |
| Cc1nc(Nc2nc(=O)c3ccccc3n2C)nc2c(C)cccc12 | 122% | 98% (inactive) | 122% (inactive) | 89.5% (inactive) | 86.1% (inactive) | -12.9% (inactive) | 99% | 86.1% | -2.89% (inactive) | 2.54% (inactive) |
| CCC(=O)c1ccc(OCCN2CCOCC2)cc1 | 99.5% | 91.5% (inactive) | 99.5% (inactive) | 111% (inactive) | 109% (inactive) | 17% (inactive) | 92.1% | 109% | -5% (inactive) | -3.87% (inactive) |
| Cc1nc(N2CCc3ccccc32)[nH]c(=O)c1CCC(C)C | 87.5% | 89% (inactive) | 87.5% (inactive) | 72.3% (inactive) | 79.1% (inactive) | 9.09% (inactive) | 70% | 79.1% | -2.99% (inactive) | 6.17% (inactive) |
| COc1ccc(OC)c(S(=O)(=O)NCCC2=CCCCC2)c1 | 77% | 87.5% (inactive) | 77% (inactive) | 106% (inactive) | 96.6% (inactive) | -5.82% (inactive) | 102% | 96.6% | -6.89% (inactive) | -3.77% (inactive) |
| Cc1nnc(SCc2nc3ccccc3s2)n1-c1ccccc1 | 88% | 83% (inactive) | 88% (inactive) | 75.4% (inactive) | 76% (inactive) | -5.34% (inactive) | 81.3% | 76% | -6% (inactive) | -0.48% (inactive) |
| CC(=O)Nc1cc2c(nc1C)nc(C)n2Cc1ccc(Br)cc1 | 76% | 88% (inactive) | 76% (inactive) | 90% (inactive) | 108% (inactive) | 12.7% (inactive) | 95.3% | 108% | -4.4% (inactive) | 0.33% (inactive) |
| Cc1noc(C)c1C(=O)Nc1ccc(Cl)cc1C(F)(F)F | 91% | 86.5% (inactive) | 91% (inactive) | 84.7% (inactive) | 93.1% (inactive) | -0.845% (inactive) | 94% | 93.1% | -6.13% (inactive) | 3.11% (inactive) |
| O=c1c[n+]([O-])c2ccccc2n1OCc1c(F)cccc1F | 90.5% | 70.5% (inactive) | 90.5% (inactive) | 93.4% (inactive) | 88.2% (inactive) | 1.98% (inactive) | 86.3% | 88.2% | -3.33% (inactive) | -1.59% (inactive) |
| CN(CC(=O)Nc1nccs1)S(=O)(=O)c1ccc(F)cc1 | 82% | 114% (inactive) | 82% (inactive) | 92.1% (inactive) | 95.2% (inactive) | -7.69% (inactive) | 103% | 95.2% | 0.78% (inactive) | -4.75% (inactive) |
| CCOC(=O)C1CCCN(c2c(NCc3ccco3)c(=O)c2=O)C1 (stereo not given) | 94% | 108% (inactive) | 94% (inactive) | 83.3% (inactive) | 94.3% (inactive) | 11.7% (inactive) | 82.6% | 94.3% | 2% (inactive) | -6.07% (inactive) |
| Cc1cccc2cc(CN(CCCO)C(=O)Nc3ccc(Cl)cc3)c(=O)[nH]c12 | 74% | 69.5% (inactive) | 74% (inactive) | 67.9% (inactive) | 77.1% (inactive) | 5.85% (inactive) | 71.2% | 77.1% | -5.32% (inactive) | -1.43% (inactive) |
| CC(=O)Nc1ccc(S(=O)(=O)Nc2nc3ccccc3nc2N2CCCC2)cc1 | 99.5% | 98% (inactive) | 99.5% (inactive) | 93.7% (inactive) | 92.3% (inactive) | -8.08% (inactive) | 100% | 92.3% | -7.87% (inactive) | 3.61% (inactive) |
| CC(C)N(C(=O)COC(=O)c1ccc(O)cc1)C(C)C | 96.5% | 87.5% (inactive) | 96.5% (inactive) | 88.3% (inactive) | 97.6% (inactive) | 9.85% (inactive) | 87.8% | 97.6% | 0.39% (inactive) | -0.16% (inactive) |
| Cc1ccc(N2CC(C(=O)Nc3nnc(C)s3)CC2=O)cc1 (stereo not given) | 110% | 90% (inactive) | 110% (inactive) | 86.2% (inactive) | 106% (inactive) | 16.4% (inactive) | 89.9% | 106% | -4.67% (inactive) | 0.65% (inactive) |
| CCc1nnc(NC(=O)c2cc3ccccc3oc2=O)s1 | 104% | 95.5% (inactive) | 104% (inactive) | 118% (inactive) | 89.7% (inactive) | -4.11% (inactive) | 93.8% | 89.7% | -5.71% (inactive) | -3.65% (inactive) |
| Cc1cc(C)c2c(C)nn(C3CCCCC3)c2n1 | 81.5% | 114% (inactive) | 81.5% (inactive) | 80.8% (inactive) | 95.5% (inactive) | 12.3% (inactive) | 83.2% | 95.5% | 6.62% (inactive) | 14.1% (inactive) |
| C=CCn1c(-c2ccc(OC)cc2)nc2ccccc21 | 118% | 99.5% (inactive) | 118% (inactive) | 110% (inactive) | 95.5% (inactive) | 4.69% (inactive) | 90.8% | 95.5% | -4.27% (inactive) | 3.71% (inactive) |
| O=C(Cn1cccc1C(=O)c1ccccc1)NCCN1CCOCC1 | 98% | 89.5% (inactive) | 98% (inactive) | 111% (inactive) | 90% (inactive) | 2.57% (inactive) | 87.4% | 90% | -0.79% (inactive) | 0.97% (inactive) |
| COc1ccc(C)cc1-n1nnnc1SCC(=O)Nc1cc(C)on1 | 95% | 85% (inactive) | 95% (inactive) | 78.6% (inactive) | 90.6% (inactive) | 4.68% (inactive) | 85.9% | 90.6% | -2.6% (inactive) | -0.63% (inactive) |
| CCCCn1nnc(NC(=O)c2cc3ccccc3o2)n1 | 107% | 88.5% (inactive) | 107% (inactive) | 119% (inactive) | 81.6% (inactive) | -8.71% (inactive) | 90.3% | 81.6% | 0.13% (inactive) | 8% (inactive) |
| C=CS(=O)(=O)c1ccc(Oc2ccc(S(=O)(=O)C=C)cc2)cc1 | 243% | 21% (active) | 243% (inactive) | 97% (inactive) | 1.27% (active) | 0.405% (inactive) | 0.865% | 1.27% | -4.67% (inactive) | 1.77% (inactive) |
| CC(C)Cn1c(=O)c(C2=NS(=O)(=O)c3ccccc3N2)c(O)c2ccccc21 | 118% | 86.5% (inactive) | 118% (inactive) | 97% (inactive) | 98.1% (inactive) | -0.935% (inactive) | 99% | 98.1% | -2.21% (inactive) | 1.8% (inactive) |
